Test results published in ChEMBL document CHEMBL4513216, “Probing the Open Global Health Chemical Diversity Library for Multistage-Active Starting Points for Next-Generation Antimalarials” (ACS Infect Dis, 2020).

Assay: Toxicity liver stage against HepG2, at 10uM
Type: cell-based
Design: test concentration 10 uM, cell line HepG2-A16-CD81EGFP
Details: human, HepG2-A16-CD81EGFP cells; read-out: INHIBITION
How it was run: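 Uninfected HepG2-A16-CD81EGFP cells, 3 × 10^3 per well, 1536-well, plated on prespotted compound at 10 μM final, parasite-free screening media added to match infected plates; puromycin 10 μM positive, DMSO 0.5% negative; run in parallel with 48 h PbLuc assay at 37 °C, 5% CO2; viability by CellTiter-Glo luminescence, normalized to controls.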

SMILES	cytotoxicity at 10 µM [%]
CC(C)Oc1cccc(C(=O)C2CCCN(C(=O)c3ccnn3C)C2)c1 (stereo not drawn)	1.3
CN(C)c1nc(N)nc(CN2CCCC2c2ccsc2)n1 (stereo not drawn)	-19.6
Cn1cccc1C(O)CNC(=O)c1cccc(Cl)c1 (stereo not drawn)	-1.94
Cc1ccc(F)cc1S(=O)(=O)Nc1cnc(N2CCCC2)nc1	3.91
O=C1CC(c2ccc(O)cc2)c2sc(C(=O)O)c(-c3ccccc3)c2N1 (stereo not drawn)	-0.472
O=C(Nc1ccc(I)cc1C(=O)NCCN1CCOCC1)c1cccs1	-5.09
O=C(c1ccoc1)N1CCC2(CC1)C(=O)Nc1ccccc12	-13.6
CCn1nc(C)c2nn(CC(=O)NC3CCSCC3)cc21	-3.57
O=C1CN(C(=O)CCn2c(C(F)(F)F)cc3cccnc32)CCN1	-13
Cc1nc(Nc2nnc(C)s2)cc(C2CCCN2c2ccncn2)n1 (stereo not drawn)	-14.3
Cc1cccc(C(=O)N2C[C@@H]3CC[C@H](Oc4cccc(F)c4)[C@@H]3C2)n1	-14.7
C[S+]([O-])CCNC(=O)N1CCSC2(CCCCC2)C1 (stereo not drawn)	-0.363
COc1ccc(CNc2nc(C3CC3)no2)cc1OC	4.44
Cc1cc(CNS(C)(=O)=O)ccc1N(C)C	-11.5
COc1ccccc1NC(=O)CC(C)NCc1scnc1C (stereo not drawn)	0.686
Cc1cc(C)c(CNC(=O)NCCNc2ncccn2)c(=O)[nH]1	-49.4
Cc1cc(C2CN(CC(=O)NCc3ccco3)CCO2)ccc1F (stereo not drawn)	4.29
Cc1cc(C)n(-c2ccc(N3CCCSCC3)nc2)n1	-2.08
Cc1cc(Br)oc1C(=O)N1CCC(N(C)C)CC1	-4.71
COc1ccc(-c2nc(CN3CC(n4cccn4)C3)no2)cc1	-3.08
CCCS(=O)(=O)N1CCC(Oc2ccc(C#N)cc2)CC1	3.82

SMILES	cytotoxicity at 10 µM [%]
CCc1nc(C(=O)N2CCN(C(=O)CCc3ccccc3)CC2)c[nH]1	5.92
CCOc1ccc(OC2CCCN(c3cnn(C)c3)C2=O)cc1 (stereo not drawn)	0.118
CCN1CCOC(CNc2nccc(OC)n2)C1 (stereo not drawn)	-0.572
CCC(SC)C(=O)N1CCC(n2ccnn2)CC1 (stereo not drawn)	-41.5
c1ccc(CN2CCC(NCCc3ccc4c(c3)CCO4)CC2)nc1	3.73
CCSCCC(=O)NC1CCN(C(C)c2ccccc2)CC1 (stereo not drawn)	-1.22
COc1ccsc1C(=O)Nc1cc(Cl)c(=O)n(C)c1	2.05
COc1ccccc1N1CCC(CNCc2c(C)nn(C)c2OC)C1 (stereo not drawn)	5.28
CN(C)c1nccc(N(C)C2CCCCC2)n1	-6.37
Cc1c(NCCOCC(F)(F)F)cccc1C(=O)N1CCCC1	-0.595
O=S(=O)(CC1CCCCO1)Nc1cc(F)ccc1-n1cccn1 (stereo not drawn)	7.71
COC[C@@H]1CCC[C@]12CN(S(=O)(=O)c1cn(C)cn1)CCO2	4.06
Cn1c2c(c(=O)n1C)CN(C(=O)c1ccncc1F)CCC2	-95
Cc1cnc(N2CCOC3(COCCN(c4nccs4)C3)C2)nc1 (stereo not drawn)	-114
COCC(=O)NCc1cc(=O)n2c(n1)CN(Cc1cccs1)CCC2	-96.5
CC(C)c1nccc([C@H]2C[C@@H]3CCN(Cc4ccoc4)C[C@H]3O2)n1	-4.45
COCC(=O)N1CCC2(CC1)CC(CC(=O)NC1CC1)c1ccccc12 (stereo not drawn)	0.873
Nc1ccnc(N2CCCC(CCc3ccccc3)(C(=O)O)C2)n1 (stereo not drawn)	3.33
COc1ccccc1CCC(=O)N1CCCC(OCc2cccnc2)C1 (stereo not drawn)	2.98
Cc1nnc(N2CCCC(C(=O)c3cccc(Cl)c3)C2)o1 (stereo not drawn)	6.14
O=C(Nc1ccc2occc2c1)N1CCCC(O)(CO)CC1 (stereo not drawn)	-0.735

SMILES	cytotoxicity at 10 µM [%]
Cc1cccnc1CCNCC1(O)CCCN(CC2CCCCC2)C1=O (stereo not drawn)	-203
Cc1nc2c(c(NCC3Cc4ccccc4CN3C)n1)CCNCC2 (stereo not drawn)	-9.08
CNCCNc1ccc(-c2nc(-c3cccc(OC)c3OC)no2)cn1	-2.4
CC(C)(O)c1cn(C2CCN(c3ncccc3Cl)CC2)nn1	-46.4
COc1ccc(Cc2c(O)nc(SC)n(-c3ccccc3)c2=O)cc1	1.76
CC(C)c1ccn(C2(C(=O)O)CCN(c3cc(C(N)=O)ccn3)CC2)n1	1.71
CCN(CC)CCn1cnc(-c2ccccc2)c1-c1ncc[nH]1	4.03
CCc1nc(N2CCN(CCOC)CC2)c2cnn(C)c2n1	0.363
COc1cc(C)ccc1S(=O)(=O)N1CC[C@](C)(O)[C@H](C)C1	7.52
Cc1cccc(OC2CN(C(=O)C3CC(=O)N(C(C)(C)C)C3)C2)c1 (stereo not drawn)	4.4
OCC1CCCCN1CCCNCc1cc(O)c2cc(F)ccc2n1 (stereo not drawn)	-39.2
CCc1cc(NCCCOC2CCN(C)CC2)ncn1	-8.34
Cc1cccc(-c2ncc(CNC(C)Cc3ncccc3C)cn2)c1 (stereo not drawn)	-13.2
Cc1nc(CC(=O)N(CCN2CCOCC2)Cc2ccco2)c(C)s1	-3.71
Cc1ccccc1CC1(C(=O)O)CCCN(c2ncnc3[nH]ccc23)C1 (stereo not drawn)	3.63
CCCOC1CCCN(C(=O)c2ccc(S(N)(=O)=O)cc2)C1 (stereo not drawn)	-13.6
Cc1cc(Nc2nc(C)cs2)nc(C2CCCCN2CCO)n1 (stereo not drawn)	1.8
CCc1nc(CN2CCCN(C(=O)c3ccnc(C)n3)CC2)cs1	-13.4
Cn1c(C2CC2)nc2c1CCN(Cc1nc(-c3ccsc3)no1)C2	8.73
CCn1cc(NC(=O)NCC(c2ccsc2)N(C)C)cn1 (stereo not drawn)	-8.01
Cc1nc(C2CCCN(C(=O)Cn3ccccc3=O)C2)sc1C (stereo not drawn)	1.5

SMILES	cytotoxicity at 10 µM [%]
O=C(NCCNC(=O)c1scnc1Cl)c1cccs1	-9.44
CCOCCN1CCN(Cc2cccc(C(=O)N(C)C)c2)CC1CC (stereo not drawn)	-5.83
CCN1CCN(c2ccc(CNC(=O)c3cc(C)on3)cn2)CC1	-11
CC(=O)NCCNC(=O)CN1CCOC(Cn2cc(C)cn2)C1 (stereo not drawn)	-4.44
CCc1n[nH]c(C2CN(CCS(C)(=O)=O)CCO2)n1 (stereo not drawn)	-18
Cn1ccc(CN2CCC(Oc3ccccc3)CC2)cc1=O	-3.71
Cc1noc(C(C)C)c1C(=O)NCc1cc(F)cc(F)c1	-5.54
CCN1CCOC(CNCc2ccccc2OCc2ccccn2)C1 (stereo not drawn)	-10.1
CCOc1cc(C(=O)N2CCCC(c3cc(C(N)=O)[nH]n3)C2)ccn1 (stereo not drawn)	-7.37
O=c1[nH]c(CCN2CCCC(Cn3cncn3)C2)nc2ccccc12 (stereo not drawn)	-8.62
COc1cccc(CCNCc2c(C)nn(C)c2N(C)C)c1	-1.6
COc1ccc(-c2cnc(CN3CCn4c(C)nnc4C3)o2)cc1	-13.5
Cc1nnc2n1CCN(CCS(=O)(=O)c1ccccc1)C2	-9.7
Cc1cc(C)n(CC2CN(Cc3nc(-c4ccoc4)no3)CCO2)n1 (stereo not drawn)	-8.13
CCN1C(=O)CCC12CCC(NC(=O)NCc1cccnc1)CC2 (stereo not drawn)	-104
CN(C)CCN1CCOCC2(C1)CN(Cc1ccsc1)CCO2 (stereo not drawn)	-0.439
Cc1ccc(CN2CCC3(CCCN3S(C)(=O)=O)CC2)s1	-113
CN(C)C[C@@H]1C[C@@H]2CN(C(=O)c3ccoc3)CC[C@@H]2N1CC1CC1	6.71
COCCN1CCCn2c(nc(CNS(C)(=O)=O)cc2=O)C1	-110
COCC(=O)NCc1cc(=O)n2c(n1)CN(Cc1ccccc1)CCC2	-103
